Assay results from ChEMBL document CHEMBL3576866, “Discovery of a Cyclic Boronic Acid β-Lactamase Inhibitor (RPX7009) with Utility vs Class A Serine Carbapenemases” (J Med Chem, 2015).

Columns and labels:
[1] = target: Carbapenem-hydrolyzing beta-lactamase KPC (Klebsiella pneumoniae) (UniProt Q9F663); test: Inhibition of Klebsiella pneumoniae KP1084 KPC-3 assessed as biapenem MIC at 4 ug/ml by broth microdilution method
Klebsiella pneumoniae [2] = test: Inhibition of Klebsiella pneumoniae KP1088 SHV-11 assessed as ertapenem MIC at 4 ug/ml by broth microdilution method
Procedure, shortened: (§1)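 CLSI broth microdilution (M07-A9, 2012) against the clinical K. pneumoniae isolate. Carbapenem MICs were read alone and with 9f held at a fixed 4 μg/mL.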

[3] = target: Beta-lactamase (Enterobacter cloacae) (UniProt P05364); test: Inhibition of Enterobacter cloacae ECL1061 AmpC assessed as cefepime MIC at 4 ug/ml by broth microdilution method
Klebsiella pneumoniae [4] = test: Inhibition of Klebsiella pneumoniae KP1084 SHV-11 assessed as imipenem MIC at 4 ug/ml by broth microdilution method
[5] = Cmax in rat at 1000 mg/kg, iv administered as 0.5 hrs infusion by HPLC-MS method; assay type: ADME, organism-based; design: dose 1000 mg/kg, route intravenous; conditions: in vivo
Klebsiella pneumoniae [6] = test: Inhibition of Klebsiella pneumoniae KP1087 SHV-11 assessed as ertapenem MIC at 4 ug/ml by broth microdilution method
Procedure, shortened: (§2)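 CLSI broth microdilution (M07-A9, 2012) MIC of the carbapenem against clinical serine carbapenemase-producing strain, tested alone and with the inhibitor held at a fixed 4 μg/mL.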

Klebsiella pneumoniae [7] = test: Inhibition of Klebsiella pneumoniae KP1082 KPC-2 assessed as biapenem MIC at 4 ug/ml by broth microdilution method; procedure, shortened: as §2
[8] = target: Beta lactamase TEM-1 (Klebsiella pneumoniae) (UniProt Q7B899); test: Inhibition of Klebsiella pneumoniae KP1087 TEM-1 assessed as ertapenem MIC at 4 ug/ml by broth microdilution method; procedure, shortened: as §2
[9] = target: Class A carbapenemase KPC-2 (Escherichia coli) (UniProt A8DS27); test: Inhibition of Escherichia coli EC1007 KPC-3 assessed as biapenem MIC at 4 ug/ml by broth microdilution method
Klebsiella oxytoca [10] = test: Inhibition of Klebsiella oxytoca KX1001 OXA-2 assessed as cefepime MIC at 4 ug/ml by broth microdilution method
Procedure, shortened: (§3)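 CLSI broth microdilution (M07-A9) against clinical strains expressing serine β-lactamases.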

[11] = AUC (0 to infinity) in rat at 300 mg/kg, iv administered as 0.5 hrs infusion by HPLC-MS method; assay type: ADME, organism-based; design: dose 300 mg/kg, time infinity, route intravenous; conditions: in vivo
[12] = target: Beta lactamase TEM-1 (Klebsiella pneumoniae) (UniProt Q7B899); test: Inhibition of Klebsiella pneumoniae KP1084 TEM-1 assessed as ertapenem MIC at 4 ug/ml by broth microdilution method; procedure, shortened: as §2
Klebsiella pneumoniae [13] = test: Inhibition of Klebsiella pneumoniae KP1082 KPC-2 assessed as ertapenem MIC at 4 ug/ml by broth microdilution method; procedure, shortened: as §2
[14] = Inhibition of Escherichia coli recombinant TEM-10 assessed as substrate nitrocefin degradation preincubated for 10 mins followed by substrate addition measured every 10 secs for 10 mins by spectrophotometric analysis
Procedure, shortened: (§4)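 β-Lactamases purified from overexpressing recombinant E. coli. Enzyme preincubated with inhibitor at varying concentrations for 10 min at room temperature in 50 mM Na phosphate pH 7.0, 0.1 mg/mL BSA. Then 50 μM nitrocefin (final) added and cleavage read at 490 nm every 10 s for 10 min. Ki derived by the Waley method.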

Klebsiella pneumoniae [15] = test: Inhibition of Klebsiella pneumoniae KP1004 KPC-2 assessed as biapenem MIC at 4 ug/ml by broth microdilution method; procedure, shortened: as §2
Klebsiella oxytoca [16] = test: Inhibition of Klebsiella oxytoca KX1017 OXA-2 assessed as ertapenem MIC at 4 ug/ml by broth microdilution method
Klebsiella pneumoniae [17] = test: Inhibition of Klebsiella pneumoniae KP1088 SHV-11 assessed as meropenem MIC at 4 ug/ml by broth microdilution method; procedure, shortened: as §1
[18] = Volume of distribution in rat at 1000 mg/kg, iv administered as 0.5 hrs infusion by HPLC-MS method; assay type: ADME, organism-based; conditions: in vivo
Homo sapiens [19] = test: Clearance in human at 1 g administered as 3 hrs of infusion; assay type: ADME, organism-based; conditions: in vivo, iv
[20] = Inhibition of Escherichia coli recombinant KPC-2 assessed as substrate nitrocefin degradation preincubated for 10 mins followed by substrate addition measured every 10 secs for 10 mins by spectrophotometric analysis; procedure, shortened: as §4
[21] = target: Beta-lactamase SHV-5 (Klebsiella pneumoniae) (UniProt P0A3M1); test: Inhibition of Klebsiella pneumoniae KP1011 SHV5 assessed as cefepime MIC at 4 ug/ml by broth microdilution method; procedure, shortened: as §3
[22] = target: Beta-lactamase (Klebsiella pneumoniae) (UniProt Q93LQ9); test: Inhibition of Klebsiella pneumoniae KP1004 KPC 2 carbapenemase assessed as minimum concentration required to reduce biapenem MIC from […] ug/ml to 1 ug/mL by broth microdilution method
[23] = Half life in rat at 300 mg/kg, iv administered as 0.5 hrs infusion by HPLC-MS method; assay type: ADME, organism-based; conditions: in vivo
[24] = Volume of distribution in rat at 300 mg/kg, iv administered as 0.5 hrs infusion by HPLC-MS method; assay type: ADME, organism-based; conditions: in vivo
Trypsin = Trypsin (Homo sapiens, UniProt P07477+P07478+P35030); test: Inhibition of trypsin (unknown origin) using N-Bz-R-AMC as substrate preincubated for 10 mins followed by substrate addition measured for 30 mins by spectrophotometric analysis; assay type: protein assay
Procedure, shortened: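 Trypsin in 50 mM Tris-HCl, pH 8.0, 10 mM CaCl2, 100 mM NaCl. Preincubated 10 min at 37 °C with varied inhibitor. N-Bz-R-AMC (listed at 200 μM) was then added and fluorescence read for 30 min. Rates were vs untreated control; IC50 is the concentration giving 50% inhibition.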

Klebsiella pneumoniae [25] = test: Inhibition of Klebsiella pneumoniae KP1087 KPC-2 assessed as biapenem MIC at 4 ug/ml by broth microdilution method
Klebsiella pneumoniae [26] = test: Inhibition of Klebsiella pneumoniae KP1087 CTX-M-15 assessed as biapenem MIC at 4 ug/ml by broth microdilution method
[27] = target: Beta lactamase TEM-1 (Klebsiella pneumoniae) (UniProt Q7B899); test: Inhibition of Klebsiella pneumoniae KP1004 TEM-1 assessed as imipenem MIC at 4 ug/ml by broth microdilution method; procedure, shortened: as §2
[28] = target: Lysosomal protective protein (Homo sapiens, UniProt P10619); test: Inhibition of cathepsin A (unknown origin) using MCA-RPPGFSAFK-Dnp as substrate preincubated for 10 mins followed by substrate addition measured for 30 mins by […] analysis
Lysosomal protective protein, sequence (P10619 29-326 limits assumed): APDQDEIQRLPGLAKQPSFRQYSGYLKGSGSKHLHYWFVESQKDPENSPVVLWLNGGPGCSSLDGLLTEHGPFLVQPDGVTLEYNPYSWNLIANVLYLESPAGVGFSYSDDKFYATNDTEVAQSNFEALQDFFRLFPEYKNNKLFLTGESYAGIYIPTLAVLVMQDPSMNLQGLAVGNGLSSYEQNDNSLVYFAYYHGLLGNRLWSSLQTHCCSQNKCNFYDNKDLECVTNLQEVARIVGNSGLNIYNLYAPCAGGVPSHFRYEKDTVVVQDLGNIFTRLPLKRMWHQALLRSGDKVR
Lysosomal protective protein, sequence (P10619 327-480 limits assumed): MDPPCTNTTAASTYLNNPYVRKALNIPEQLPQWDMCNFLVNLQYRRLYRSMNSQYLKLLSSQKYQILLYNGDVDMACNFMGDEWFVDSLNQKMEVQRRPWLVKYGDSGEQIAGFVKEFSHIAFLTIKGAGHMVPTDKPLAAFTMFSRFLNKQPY

Klebsiella pneumoniae [29] = test: Inhibition of Klebsiella pneumoniae KP1082 KPC-2 assessed as imipenem MIC at 4 ug/ml by broth microdilution method
[30] = Inhibition of Escherichia coli recombinant CMY-2 assessed as substrate nitrocefin degradation preincubated for 10 mins followed by substrate addition measured every 10 secs for 10 mins by spectrophotometric analysis; procedure, shortened: as §4
Homo sapiens [31] = test: Toxicity in human at 250 to 1500 mg administered as 3 hrs of infusion; assay type: organism-based; conditions: in vivo, iv
Procedure, shortened: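 Phase 1 study in 36 normal (healthy) volunteers under GCP. Single 3 h infusions were given at 250, 500, 750, 1000, 1250 or 1500 mg, and drug-related adverse events were recorded.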

[32] = target: Beta lactamase TEM-1 (Klebsiella pneumoniae) (UniProt Q7B899); test: Inhibition of Klebsiella pneumoniae KP1084 TEM-1 assessed as biapenem MIC at 4 ug/ml by broth microdilution method

O=C(O)C[C@@H]1CC[C@H](NC(=O)Cc2cccs2)B(O)O1 [VABORBACTAM]
MIC [1]: 0.25 µg/mL
MIC (Klebsiella pneumoniae [2]): ≤ 0.06 µg/mL
MIC [3]: 2 µg/mL
MIC (Klebsiella pneumoniae [4]): 0.25 µg/mL
Cmax [5]: 2600 µg/mL
MIC (Klebsiella pneumoniae [6]): 2 µg/mL
MIC (Klebsiella pneumoniae [7]): ≤ 0.06 µg/mL
MIC [8]: 2 µg/mL
MIC [9]: < 0.06 µg/mL
MIC (Klebsiella oxytoca [10]): 0.5 µg/mL
AUC(0-inf) [11]: 239 µg·h/mL
MIC [12]: 4 µg/mL
MIC (Klebsiella pneumoniae [13]): ≤ 0.06 µg/mL
Ki [14]: 0.11 µM
MIC (Klebsiella pneumoniae [15]): ≤ 0.06 µg/mL
MIC (Klebsiella oxytoca [16]): 0.25 µg/mL
MIC (Klebsiella pneumoniae [17]): ≤ 0.06 µg/mL
Vd [18]: 0.55 L/kg
clearance (Homo sapiens [19]): 12.8 L/h
Ki [20]: 0.069 µM
MIC [21]: 0.25 µg/mL
MEC [22]: 0.02 µg/mL
half-life [23]: 15.6 min
Vd [24]: 0.48 L/kg
IC50 (Trypsin): > 1000 µM
MIC (Klebsiella pneumoniae [25]): 0.25 µg/mL
MIC (Klebsiella pneumoniae [26]): 0.25 µg/mL
MIC [27]: < 0.06 µg/mL
IC50 [28]: 1000 µM
MIC (Klebsiella pneumoniae [29]): 0.13 µg/mL
Ki [30]: 0.099 µM
Activity (Homo sapiens [31]): Non-toxic
MIC [32]: 0.25 µg/mL
